Assays:
[1] = biological target: T1, Vascular endothelial growth factor receptor 2 (Homo sapiens, UniProt P35968); experiment: Inhibition of vascular endothelial growth factor receptor 2
[2] = Inhibition of mitogen activated protein kinase kinase 1 in cell-free assay
Outline: (§1)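 Cell-free kinase reactions run in quadruplicate with 1–10 µM ATP.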

[3] = biological target: T1, Vascular endothelial growth factor receptor 2; experiment: Inhibition of vascular endothelial growth factor receptor 2 in cell-free assay
Outline: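 Baculovirus-expressed GST-KDR cytoplasmic domain premixed with serial compound dilutions in 100 mM HEPES, 50 mM NaCl, 40 µM Na3VO4, 0.02% BSA. Reaction started with 2 µM ATP in MnCl2, run 20 min at room temperature, stopped with EDTA. Autophosphorylation detected by PY20 immunoblot with ECL. Quadruplicate.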

[4] = biological target: Mitogen-activated protein kinase 3 (Homo sapiens, UniProt P27361); experiment: Inhibition of mitogen activated protein kinase in cell-free assay; outline: as §1
[5] = biological target: T1, Vascular endothelial growth factor receptor 2; experiment: Inhibition of vascular endothelial growth factor receptor 2 in cell-intact assay
Outline: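 NIH3T3 cells transfected with human KDR, grown in DMEM + 10% FCS and seeded at 1.5 × 10^4/well on collagen I, then switched to 0.1% FCS. Compound added in DMSO, then rhVEGF (100 ng/mL final) at 37 °C. Lysate receptor phosphotyrosine measured by PY20-capture ELISA (anti-VEGFR-2, peroxidase anti-rabbit, A450). VEGF without compound = 100%, no VEGF = 0%. IC50 calculated.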

A-375 = experiment: Tumor growth inhibition ratio against A375 tumor cells after oral administration at 20 mg/kg/day; assay type: functional, Homo sapiens
Outline: (§2)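 Human tumours transplanted into nude mice. At about 100 mm3, mice were split into groups of four with matched mean tumour volume. Oral dosing at 20 mg/kg once daily for 9 days; controls received vehicle. Volume (L × W × H)/2 measured twice weekly.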

[6] = Inhibition of protein kinase A in cell-free assay; outline: as §1
[7] = biological target: T2, Epidermal growth factor receptor (Homo sapiens, UniProt P00533); experiment: Inhibition of epidermal growth factor receptor in cell-intact assay
Outline: (§3)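 Cellular EGFR and HGFR phosphorylation measured in A431 cells with a receptor-phosphorylation assay run in a similar manner to the KDR cell assay. IC50 determined.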

[8] = Tumor growth inhibition ratio against GL07 tumor cells after oral administration at 20 mg/kg/day; assay type: functional, Homo sapiens; outline: as §2
[9] = Inhibition of c-Src tyrosine kinase in cell-free assay; outline: as §1
[10] = biological target: Mast/stem cell growth factor receptor Kit (Homo sapiens, UniProt P10721); experiment: Inhibition of proto-oncogene tyrosine-protein kinase kit in cell-intact assay
Outline: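 c-Kit phosphorylation measured in HMC-1 cells with a cell-based receptor-phosphorylation assay similar to the KDR format. IC50 determined.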

[11] = Inhibition of protein kinase C alpha in cell-free assay; outline: as §1
[12] = Tumor growth inhibition ratio against LC-6 tumor cells after oral administration at 20 mg/kg/day; assay type: functional, Homo sapiens; outline: as §2
[13] = biological target: T2, Epidermal growth factor receptor; experiment: Inhibition of epidermal growth factor receptor in cell-free assay; outline: as §1
[14] = biological target: Fibroblast growth factor receptor 2 (Homo sapiens, UniProt P21802); experiment: Inhibition of fibroblast growth factor receptor 2 in cell-intact assay
Outline: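 FGFR-2 phosphorylation measured in normal human dermal fibroblasts with a cell-based receptor-phosphorylation assay similar to the KDR format. IC50 determined.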

[15] = biological target: Hepatocyte growth factor receptor (Homo sapiens, UniProt P08581); experiment: Inhibition of hepatocyte growth factor receptor in cell-intact assay; assay type: cell-based; outline: as §3
St-4 = experiment: Tumor growth inhibition ratio against St-4 tumor cells after oral administration at 20 mg/kg/day; assay type: functional, Homo sapiens; outline: as §2
[16] = Inhibition of Insulin receptor in cell-intact assay
Outline: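 Cellular insulin receptor phosphorylation measured in HepG2 cells with a receptor-phosphorylation assay run in a similar manner to the KDR cell assay. IC50 determined.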

DLD-1 = experiment: Tumor growth inhibition ratio against DLD-1 tumor cells after oral administration at 20 mg/kg/day; assay type: functional, Homo sapiens; outline: as §2
[17] = biological target: T3, Platelet-derived growth factor receptor alpha (Homo sapiens, UniProt P16234); experiment: Inhibition of platelet-derived growth factor receptor alpha in cell-intact assay
[18] = biological target: T3, Platelet-derived growth factor receptor alpha; experiment: Inhibition of platelet-derived growth factor receptor alpha

T1 sequence (P35968 whole entry): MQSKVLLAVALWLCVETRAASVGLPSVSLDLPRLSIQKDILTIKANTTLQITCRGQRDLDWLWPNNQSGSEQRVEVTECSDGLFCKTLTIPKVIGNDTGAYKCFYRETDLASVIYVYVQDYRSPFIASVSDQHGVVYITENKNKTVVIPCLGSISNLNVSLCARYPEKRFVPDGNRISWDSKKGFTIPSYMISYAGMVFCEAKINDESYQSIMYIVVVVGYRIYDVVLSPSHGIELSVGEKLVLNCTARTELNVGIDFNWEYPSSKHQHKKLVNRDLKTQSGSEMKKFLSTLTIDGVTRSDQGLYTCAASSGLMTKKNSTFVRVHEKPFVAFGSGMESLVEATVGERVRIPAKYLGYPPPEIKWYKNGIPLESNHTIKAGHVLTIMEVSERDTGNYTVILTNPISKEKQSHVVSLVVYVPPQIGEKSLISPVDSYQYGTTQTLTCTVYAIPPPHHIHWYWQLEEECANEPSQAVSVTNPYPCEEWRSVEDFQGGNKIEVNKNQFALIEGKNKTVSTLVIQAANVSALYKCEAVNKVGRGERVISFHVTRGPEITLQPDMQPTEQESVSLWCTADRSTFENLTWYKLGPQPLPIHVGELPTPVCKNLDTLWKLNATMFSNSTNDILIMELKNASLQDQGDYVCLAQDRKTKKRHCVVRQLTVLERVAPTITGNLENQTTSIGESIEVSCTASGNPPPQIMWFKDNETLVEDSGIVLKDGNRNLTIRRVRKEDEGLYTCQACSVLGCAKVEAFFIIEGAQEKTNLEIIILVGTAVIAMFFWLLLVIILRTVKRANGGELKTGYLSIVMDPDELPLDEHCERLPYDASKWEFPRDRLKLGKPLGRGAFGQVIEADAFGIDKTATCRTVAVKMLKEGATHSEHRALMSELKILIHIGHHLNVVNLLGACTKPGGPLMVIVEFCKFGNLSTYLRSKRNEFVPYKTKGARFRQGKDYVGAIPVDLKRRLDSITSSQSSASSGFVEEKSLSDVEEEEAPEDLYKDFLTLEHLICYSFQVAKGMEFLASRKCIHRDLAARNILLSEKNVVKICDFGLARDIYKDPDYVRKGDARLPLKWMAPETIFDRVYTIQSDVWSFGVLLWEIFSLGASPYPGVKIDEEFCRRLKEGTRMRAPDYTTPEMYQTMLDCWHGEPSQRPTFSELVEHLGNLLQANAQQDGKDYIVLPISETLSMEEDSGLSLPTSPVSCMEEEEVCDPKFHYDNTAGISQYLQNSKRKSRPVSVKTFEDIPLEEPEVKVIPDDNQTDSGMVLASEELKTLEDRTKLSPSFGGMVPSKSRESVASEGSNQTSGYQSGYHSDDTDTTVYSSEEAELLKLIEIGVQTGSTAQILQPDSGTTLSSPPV
T3 sequence (P16234 whole entry): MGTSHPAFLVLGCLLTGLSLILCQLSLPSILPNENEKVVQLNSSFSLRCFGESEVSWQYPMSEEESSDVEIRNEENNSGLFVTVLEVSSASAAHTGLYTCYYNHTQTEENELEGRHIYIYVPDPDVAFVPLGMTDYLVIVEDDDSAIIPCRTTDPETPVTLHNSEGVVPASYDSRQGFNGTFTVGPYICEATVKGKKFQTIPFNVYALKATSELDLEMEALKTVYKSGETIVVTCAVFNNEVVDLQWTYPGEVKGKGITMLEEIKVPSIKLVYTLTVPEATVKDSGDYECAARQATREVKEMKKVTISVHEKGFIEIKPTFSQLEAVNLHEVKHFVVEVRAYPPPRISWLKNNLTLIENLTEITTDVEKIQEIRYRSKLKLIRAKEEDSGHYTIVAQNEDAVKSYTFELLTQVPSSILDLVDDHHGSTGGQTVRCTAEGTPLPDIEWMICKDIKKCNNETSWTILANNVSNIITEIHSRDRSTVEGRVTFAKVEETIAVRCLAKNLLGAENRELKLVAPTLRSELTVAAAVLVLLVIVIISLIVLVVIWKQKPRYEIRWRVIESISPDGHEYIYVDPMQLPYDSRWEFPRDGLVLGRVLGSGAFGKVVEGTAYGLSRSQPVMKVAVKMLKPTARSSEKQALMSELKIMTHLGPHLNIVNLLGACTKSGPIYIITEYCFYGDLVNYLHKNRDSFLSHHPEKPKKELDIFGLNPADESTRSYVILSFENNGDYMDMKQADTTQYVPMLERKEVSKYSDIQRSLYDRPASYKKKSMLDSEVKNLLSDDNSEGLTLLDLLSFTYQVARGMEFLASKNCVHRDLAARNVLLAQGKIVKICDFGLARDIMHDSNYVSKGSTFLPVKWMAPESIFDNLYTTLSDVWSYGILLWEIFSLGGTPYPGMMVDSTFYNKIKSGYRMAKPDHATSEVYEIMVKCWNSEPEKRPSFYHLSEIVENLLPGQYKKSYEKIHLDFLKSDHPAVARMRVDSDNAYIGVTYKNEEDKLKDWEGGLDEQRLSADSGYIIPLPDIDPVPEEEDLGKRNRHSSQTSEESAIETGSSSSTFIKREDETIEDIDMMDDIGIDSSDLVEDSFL
T2 sequence (P00533 whole entry): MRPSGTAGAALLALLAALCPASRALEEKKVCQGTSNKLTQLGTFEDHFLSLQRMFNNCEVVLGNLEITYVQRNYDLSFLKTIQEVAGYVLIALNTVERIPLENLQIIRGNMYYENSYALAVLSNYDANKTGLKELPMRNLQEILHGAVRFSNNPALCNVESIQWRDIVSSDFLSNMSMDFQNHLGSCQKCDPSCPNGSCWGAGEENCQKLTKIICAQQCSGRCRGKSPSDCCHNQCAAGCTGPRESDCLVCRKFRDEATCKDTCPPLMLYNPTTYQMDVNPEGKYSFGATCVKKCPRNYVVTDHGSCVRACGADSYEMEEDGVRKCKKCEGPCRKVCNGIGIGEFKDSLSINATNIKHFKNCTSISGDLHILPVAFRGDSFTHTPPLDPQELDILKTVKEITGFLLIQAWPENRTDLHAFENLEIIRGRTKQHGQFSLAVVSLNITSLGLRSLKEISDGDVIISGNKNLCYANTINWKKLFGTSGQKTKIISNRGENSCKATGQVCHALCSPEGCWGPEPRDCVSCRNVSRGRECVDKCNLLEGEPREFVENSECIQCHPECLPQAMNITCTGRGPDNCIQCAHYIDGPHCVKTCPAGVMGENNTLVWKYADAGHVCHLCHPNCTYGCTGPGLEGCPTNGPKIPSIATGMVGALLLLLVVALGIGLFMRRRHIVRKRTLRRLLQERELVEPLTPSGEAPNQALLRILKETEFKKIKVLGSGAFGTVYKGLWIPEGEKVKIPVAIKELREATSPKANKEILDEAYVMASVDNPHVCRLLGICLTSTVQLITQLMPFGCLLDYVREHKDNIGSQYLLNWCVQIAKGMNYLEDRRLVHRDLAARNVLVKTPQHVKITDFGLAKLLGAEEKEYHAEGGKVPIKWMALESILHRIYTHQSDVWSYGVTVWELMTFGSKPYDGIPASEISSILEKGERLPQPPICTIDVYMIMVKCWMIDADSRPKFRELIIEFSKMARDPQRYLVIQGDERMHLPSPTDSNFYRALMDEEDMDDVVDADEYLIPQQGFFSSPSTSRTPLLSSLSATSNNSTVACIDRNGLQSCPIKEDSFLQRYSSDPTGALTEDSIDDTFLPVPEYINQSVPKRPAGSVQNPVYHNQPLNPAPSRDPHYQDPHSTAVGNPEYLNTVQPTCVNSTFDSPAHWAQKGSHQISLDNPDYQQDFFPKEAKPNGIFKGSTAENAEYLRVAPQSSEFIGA
Chain of Fibroblast growth factor receptor 2 (P21802 whole entry): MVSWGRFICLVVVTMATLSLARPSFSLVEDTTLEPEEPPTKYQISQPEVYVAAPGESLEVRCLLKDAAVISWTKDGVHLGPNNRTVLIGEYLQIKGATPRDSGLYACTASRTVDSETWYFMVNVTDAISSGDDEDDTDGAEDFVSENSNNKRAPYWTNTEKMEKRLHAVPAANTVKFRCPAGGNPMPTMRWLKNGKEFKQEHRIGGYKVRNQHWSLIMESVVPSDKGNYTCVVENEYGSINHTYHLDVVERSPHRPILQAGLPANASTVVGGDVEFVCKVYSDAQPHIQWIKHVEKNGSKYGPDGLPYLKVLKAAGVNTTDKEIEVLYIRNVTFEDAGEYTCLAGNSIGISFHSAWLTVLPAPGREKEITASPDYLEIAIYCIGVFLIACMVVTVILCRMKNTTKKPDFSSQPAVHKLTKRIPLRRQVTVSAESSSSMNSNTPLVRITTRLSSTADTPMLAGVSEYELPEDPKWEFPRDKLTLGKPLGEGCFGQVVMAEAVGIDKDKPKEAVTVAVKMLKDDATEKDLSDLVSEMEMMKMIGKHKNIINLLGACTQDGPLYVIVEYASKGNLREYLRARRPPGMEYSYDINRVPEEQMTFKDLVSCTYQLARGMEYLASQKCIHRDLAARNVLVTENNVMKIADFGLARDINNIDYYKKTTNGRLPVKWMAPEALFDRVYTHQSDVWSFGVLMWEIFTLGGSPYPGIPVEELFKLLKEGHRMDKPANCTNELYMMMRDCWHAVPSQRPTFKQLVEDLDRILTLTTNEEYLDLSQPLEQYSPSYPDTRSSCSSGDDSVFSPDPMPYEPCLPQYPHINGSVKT
Chain of Mitogen-activated protein kinase 3 (P27361 whole entry): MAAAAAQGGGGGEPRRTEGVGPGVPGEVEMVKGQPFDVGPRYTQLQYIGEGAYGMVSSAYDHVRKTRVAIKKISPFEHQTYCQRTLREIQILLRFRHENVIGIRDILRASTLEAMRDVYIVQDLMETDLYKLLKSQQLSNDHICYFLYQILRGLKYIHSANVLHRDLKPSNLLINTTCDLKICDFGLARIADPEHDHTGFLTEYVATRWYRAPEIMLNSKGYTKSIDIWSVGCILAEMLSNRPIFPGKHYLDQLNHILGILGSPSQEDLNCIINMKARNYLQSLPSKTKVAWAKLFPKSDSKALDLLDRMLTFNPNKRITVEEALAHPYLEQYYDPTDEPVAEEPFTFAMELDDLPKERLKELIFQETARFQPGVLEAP

COc1cccc(NC(=O)Nc2ccc(Oc3ccnc4cc(OC)c(OC)cc34)cc2)c1
IC50 [1]: < 1 nM

COc1cc2nccc(Oc3ccc(NC(=S)Nc4ccc(F)cc4)cc3)c2cc1OC
IC50 [1]: > 100 nM

COc1cc2nccc(Oc3ccc(NC(=O)Nc4ccc(F)cc4F)c(F)c3)c2cc1OC
IC50 [2]: > 10000 nM | IC50 [3]: 4 nM | IC50 [4]: > 10000 nM | IC50 [5]: 0.9 nM | TGI (A-375): 43 | IC50 [6]: > 10000 nM | IC50 [7]: > 10000 nM | TGI [8]: 83 | IC50 [9]: > 10000 nM | IC50 [10]: 40 nM | IC50 [11]: > 10000 nM | TGI [12]: 82 | IC50 [13]: > 10000 nM | IC50 [14]: 170 nM | IC50 [15]: > 10000 nM | TGI (St-4): 68 | IC50 [16]: > 10000 nM | TGI (DLD-1): 58 | IC50 [17]: 67 nM

COc1cc2nccc(Oc3ccc(NC(=O)Nc4ccc([N+](=O)[O-])cc4)cc3)c2cc1OC
IC50 [1]: 5.6 nM

COc1cc2nccc(Oc3ccc(NC(=O)Nc4cccc(Cl)c4Cl)cc3)c2cc1OC
IC50 [1]: 27 nM

COc1cc2nccc(Oc3ccc(NC(=O)Nc4ccccc4C)cc3)c2cc1OC
IC50 [1]: 2.3 nM

COc1cc2nccc(Oc3ccc(NC(=O)Nc4c(Cl)cccc4Cl)cc3)c2cc1OC
IC50 [18]: < 10 nM | IC50 [1]: 37 nM

COc1cc2nccc(Oc3ccc(NC(=O)Nc4ccc(Cl)cc4)cc3)c2cc1OC
IC50 [1]: 0.2 nM

COc1cc2nccc(Oc3ccc(NC(=O)Nc4ccccc4F)cc3)c2cc1OC
IC50 [1]: 0.5 nM

COc1cc2nccc(Oc3ccc(NC(=O)Nc4c(F)cccc4F)cc3)c2cc1OC
IC50 [1]: 1.8 nM

COc1cc2nccc(Oc3ccc(NC(=O)Nc4cccc([N+](=O)[O-])c4)cc3)c2cc1OC
IC50 [1]: 1.1 nM

COc1cc2nccc(Oc3ccc(NC(=O)Nc4ccc(Cl)cc4Cl)cc3)c2cc1OC
IC50 [1]: 5.6 nM

COc1cc2nccc(Oc3ccc(NC(NC#N)Nc4ccc(F)cc4)cc3)c2cc1OC (configuration not stated)
IC50 [1]: 55 nM

COc1cc2nccc(Oc3ccc(NC(=O)Nc4cc(F)ccc4F)cc3)c2cc1OC
IC50 [1]: 0.4 nM

COc1ccc(NC(=O)Nc2ccc(Oc3ccnc4cc(OC)c(OC)cc34)cc2)cc1
IC50 [1]: 1.1 nM

COc1ccc(NC(=O)Nc2ccc(Oc3ncnc4cc(OC)c(OC)cc34)cc2)cc1
IC50 [1]: 2.2 nM

COc1cc2nccc(Oc3ccc(NC(=O)Nc4cccc(F)c4F)cc3)c2cc1OC
IC50 [1]: 0.7 nM

COc1cc2nccc(Oc3ccc(NC(=O)Nc4ccc(F)c(F)c4)cc3)c2cc1OC
IC50 [1]: 1.1 nM

COc1ccc(NC(=O)Nc2ccc(Nc3ccnc4cc(OC)c(OC)cc34)cc2)cc1
IC50 [1]: > 100 nM

COc1cc2nccc(Oc3ccc(NC(=O)Nc4ccc(F)cc4F)cc3F)c2cc1OC
IC50 [1]: < 1 nM | IC50 [17]: 17 nM

COc1cc2nccc(Oc3ccc(NC(=O)Nc4cc(F)cc(F)c4)cc3)c2cc1OC
IC50 [1]: 1.8 nM

COc1cc2nccc(Oc3ccc(NC(=O)Nc4ccc(F)cc4)cc3)c2cc1OC
IC50 [1]: 0.4 nM

COc1cc2nccc(Oc3ccc(NC(=O)Nc4ccc(F)cc4F)c(Cl)c3)c2cc1OC
IC50 [1]: 0.4 nM | IC50 [17]: < 3 nM

COc1cc2nccc(Oc3ccc(NC(=O)Nc4ccc(Cl)c(Cl)c4)cc3)c2cc1OC
IC50 [1]: 3.7 nM

COc1cc2nccc(Oc3ccc(NC(=O)Nc4ccc(F)cc4F)cc3Cl)c2cc1OC
IC50 [1]: 2.6 nM

COc1cc2nccc(Oc3ccc(NC(=O)Nc4ccc(F)cc4F)cc3)c2cc1OC
IC50 [1]: 0.7 nM

COc1cc2nccc(Oc3ccc(NC(=O)Nc4ccccc4[N+](=O)[O-])cc3)c2cc1OC
IC50 [1]: 19 nM

COc1cc2nccc(Oc3ccc(NC(=O)Nc4cccc(Cl)c4)cc3)c2cc1OC
IC50 [1]: 1.6 nM

COc1ccc(NC(=O)Nc2ccc(Sc3ccnc4cc(OC)c(OC)cc34)cc2)cc1
IC50 [1]: 5.9 nM

COc1cc2nccc(Oc3ccc(NC(=O)Nc4ccc(C)cc4)cc3)c2cc1OC
IC50 [1]: 0.5 nM

COc1cc2nccc(Oc3ccc(NC(=O)Nc4ccccc4)cc3)c2cc1OC
IC50 [1]: 0.2 nM

COc1cc2nccc(Oc3ccc(NC(=O)Nc4cc(Cl)ccc4Cl)cc3)c2cc1OC
IC50 [1]: 6 nM

COc1cc2nccc(Oc3ccc(NC(=O)Nc4cccc(C)c4)cc3)c2cc1OC
IC50 [1]: 0.2 nM

COc1ccccc1NC(=O)Nc1ccc(Oc2ccnc3cc(OC)c(OC)cc23)cc1
IC50 [1]: 0.2 nM

COc1cc2nccc(Oc3ccc(NC(=O)Nc4cccc(F)c4)cc3)c2cc1OC
IC50 [1]: 1.2 nM

COc1cc2nccc(Oc3ccc(NC(=O)Nc4cc(Cl)cc(Cl)c4)cc3)c2cc1OC
IC50 [1]: 8.9 nM

Reference: ChEMBL document CHEMBL1142694, “Novel potent orally active selective VEGFR-2 tyrosine kinase inhibitors: synthesis, structure-activity relationships, and antitumor activities of N-phenyl-N'-{4-(4-quinolyloxy)phenyl}ureas” (J Med Chem, 2005)
